Bioassay records from PubChem.
Shown are actives, neighbours in structure and some others; about 9.3% of the full set was active somewhere.
D1 mod = allosterically modulates the human D1 dopamine receptor. P21728. HEK293 D1, CRE-luciferase, dopamine EC30 potentiation; actives deviate in either direction. B-score at 10 µM. 58,000 tested, 5.9% active;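 active = luminescence count or its row- and column-corrected plate score outside the 99.7% band of the plate's sample wells, on either side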
Target sequence (P21728 whole entry, looked up): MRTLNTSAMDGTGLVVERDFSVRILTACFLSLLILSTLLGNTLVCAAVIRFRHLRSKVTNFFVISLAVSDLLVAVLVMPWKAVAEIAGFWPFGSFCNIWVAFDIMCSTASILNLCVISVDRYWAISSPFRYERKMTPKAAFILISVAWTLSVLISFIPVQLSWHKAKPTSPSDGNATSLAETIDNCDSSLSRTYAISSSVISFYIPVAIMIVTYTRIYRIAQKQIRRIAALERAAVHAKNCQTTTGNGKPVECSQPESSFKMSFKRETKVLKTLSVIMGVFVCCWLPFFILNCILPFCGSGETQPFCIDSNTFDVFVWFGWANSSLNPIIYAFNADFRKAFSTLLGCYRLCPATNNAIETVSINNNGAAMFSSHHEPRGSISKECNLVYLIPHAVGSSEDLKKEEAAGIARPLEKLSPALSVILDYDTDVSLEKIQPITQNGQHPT
PostGolgi yeast = growth inhibition of a yeast mutant, post-Golgi transport screen. post-Golgi transport phenotypic cell assay. inhibition, % at 10 µM. 98,000 tested, 0.9% active. AID 739;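 note: yeast cells grown in 1536-well plates; yeast grown about 18 h at 30C before absorbance read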
hDAT+cocaine = human DAT dopamine uptake with cocaine, either direction | Q01959 | LLC-PK1 hDAT cells, [14C]-dopamine uptake with cocaine IC80; actives deviate in either direction | B-score at 10 µM | 110,000 tested, 1.3% active | AID 449768;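 active = Z score or B-score, a plate-position-corrected score, falls beyond the plate's 99.7% confidence bounds, in either direction; inactive = both scores lie inside the 99.7% bounds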
PostGolgi ctrl = yeast control strain growth, post-Golgi counter-screen. efflux-deficient yeast background strain, growth absorbance A615, 16 h. inhibition, % at 10 µM. 98,000 tested, 5% active. AID 738
Ecoli WT expand = growth inhibitors of E. coli BW25113 wild type. 98,000 tested, 0.15% active. OD600 absorbance. growth inhibition, % at 100 µM;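 active = growth inhibition above about 50% at one test dose, limit read from the data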;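 note: growth measured after 20 h incubation at 37 °C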
Ecoli tolC = blocks growth of E. coli BW25113 tolC mutant. growth inhibition, % at 10 µM (by protocol). 65,000 tested, 2.2% active. OD615. AID 573;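 active = growth inhibition at or above a cutoff equal to the mean over every tested compound plus 3 SD, cut at about 60% in these data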;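 note: growth measured after 20 h incubation at 37 °C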
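Signal: optical density read at 615 nm; Assay system: E. coli ΔtolC::kan strain BW25113; Times: 20 h incubation with compound, 37 °C; Dosing: 10 µM final, single dose.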
Large screens that a line does not name were inactive; ! = repeats disagree. Cut-off read from the data, not from the text of the source, unless noted: active = inhibition above about 30%; inactive = the rest.

CC(C)(C)C(=O)C(Cc1ccccc1Cl)n1cncn1 (configuration not stated)	PostGolgi yeast 99, PostGolgi ctrl 94 (no result: D1 mod, Ecoli tolC)
Cc1occc1C(=O)n1nnc2ccccc21	PostGolgi ctrl 32
COc1ccc(N(CC(=O)NN=C2CCCCCCC2)S(=O)(=O)c2ccccc2)cc1	none (no result: D1 mod, Ecoli tolC)
CCCCCCOC(=O)C(C#N)c1nc2ccccc2nc1N1CCN(CC)CC1 (configuration not stated)	D1 mod -4.1
CCn1nnnc1SCC(=O)NCc1ccco1	hDAT+cocaine -8.76
CCOC(=O)CSc1nc2ccccc2c(=O)n1CC1CCCC1	none (no result: D1 mod, PostGolgi yeast, PostGolgi ctrl, Ecoli WT expand, Ecoli tolC)
Cc1nnc(Nc2ccccn2)c2ccccc12	PostGolgi ctrl 65.0 (no result: hDAT+cocaine)
Brc1ccccc1Cn1c(-c2cscn2)nc2ccccc21	PostGolgi ctrl 53.8 (no result: D1 mod, Ecoli tolC)
CN(c1ccc(OCC(=O)N2CCCCC2)cc1)S(=O)(=O)c1cccs1	hDAT+cocaine 3.02 (no result: D1 mod)
CC(C)CN(CC(C)C)C(=O)C12CCC(C)(C(=O)O1)C2(C)C (configuration not stated)	none (no result: D1 mod, PostGolgi yeast, PostGolgi ctrl, Ecoli WT expand, Ecoli tolC)
O=C(NCc1ccco1)C(c1cccs1)N(C(=O)C1COc2ccccc2O1)c1cccc(O)c1 (configuration not stated)	Ecoli tolC 76 (no result: D1 mod)
CCOC(=O)c1oc2ccccc2c1NC(=O)c1cccc(OC)c1	none
CC(NC(=O)c1cccnc1)C(c1cccs1)N1CCN(C)CC1 (configuration not stated)	none (no result: D1 mod)
COCCn1c(N)c(NCc2ccccc2)c(=O)n(CC(=O)Nc2cc(C)ccc2C)c1=O	hDAT+cocaine 2
O=C1C(c2ccncc2)=C(O)c2ccccc21	D1 mod -2.5 (no result: Ecoli tolC)
CN(C1CCCCC1)S(=O)(=O)Cc1ccccc1	none
Cc1ccc(C(=O)CSc2nnc(CNc3ccc(C)cc3C)n2Cc2ccco2)cc1	PostGolgi ctrl 40
COc1ccc(S(=O)(=O)NCCSCc2cccc(C)c2)cc1Br	PostGolgi ctrl 37.5 (no result: D1 mod, Ecoli tolC)
COCCNc1cc(C)nc2c3c(C)cc(C)nc3nn12	PostGolgi yeast 47
O=C(Nc1nccs1)Oc1ccccc1	PostGolgi ctrl 36.6
C=CCc1ccc(OCCOc2cccc3ccc(C)nc23)c(OC)c1	none (no result: D1 mod, Ecoli tolC)
CCOC(=O)C1CCCN(c2nc(C)nc3c2oc2ccccc23)C1 (configuration not stated)	none (no result: D1 mod)
Cc1ccc(-c2nc(N)c3c(-c4ccc(C)cc4)nn(C(C)(C)C)c3n2)cc1	none (no result: D1 mod, Ecoli tolC)
O=C1c2ccccc2C(Nc2ccc(Cl)cn2)N1Cc1ccccc1 (configuration not stated)	PostGolgi ctrl 58 (no result: D1 mod, Ecoli tolC)
Cc1nn(CCC#N)c(NC(=O)c2ccc(Cl)cc2)c1P(=O)(Nc1ccc([N+](=O)[O-])cc1)N1CCOCC1 (configuration not stated)	hDAT+cocaine -5.6 (no result: D1 mod, Ecoli tolC)
CN(CCOc1ccc(-c2ccn(S(=O)(=O)c3c(Cl)cccc3Cl)n2)cc1)c1ccccn1	none (no result: D1 mod, Ecoli tolC)
CC(C)(C)n1ncc2c(=O)n(Cc3ccc(Cl)cc3Cl)cnc21	none
Cc1ccc(-c2cc(C(=O)NCc3ccc4c(c3)OCO4)[nH]n2)c(O)c1C	PostGolgi ctrl 31
Cc1nc2sc(C(c3ccc(F)cc3)N3CCN(C(=O)c4ccco4)CC3)c(O)n2n1 (configuration not stated)	none (no result: PostGolgi yeast, hDAT+cocaine, PostGolgi ctrl, Ecoli WT expand)
CC(C)c1ccc2oc(-c3ccc(N)cc3)nc2c1	D1 mod -6
CCOC(=O)c1cc2c(=O)n3cccc(C)c3nc2n(Cc2ccccc2Cl)c1=N	none (no result: PostGolgi yeast, hDAT+cocaine, PostGolgi ctrl, Ecoli WT expand)
Clc1ccc(CSC2=NCCCN2)cc1Cl	none
COc1ccccc1N1CCN(C2CCN(C(=O)c3cc(OC)c(OC)c(OC)c3)CC2)CC1	PostGolgi yeast 36 (no result: D1 mod)
Cc1cc(-c2cc(C(=O)NCc3ccccc3)on2)nc(S(C)(=O)=O)n1	none (no result: D1 mod, PostGolgi yeast, PostGolgi ctrl, Ecoli WT expand, Ecoli tolC)
FC(F)(F)c1cc(C(F)(F)F)c2ccc(N3CCN(c4ccc(Cl)cc4)CC3)nc2n1	none (no result: D1 mod, Ecoli tolC)
COc1ccc(C(=O)Nn2c(SCC(=O)NCc3ccco3)nc3ccccc3c2=O)cc1	D1 mod -9.32
CCOC(=O)C1=C(CSc2nc3ccccc3s2)NC(=O)NC1c1cc(C)ccc1C (configuration not stated)	PostGolgi ctrl 37 (no result: D1 mod, Ecoli tolC)
Cc1noc(C)c1C(=O)NCCCN1CCCC1=O	none
C/C=C/C(=O)N(CC)c1ccccc1C	none (no result: D1 mod, PostGolgi yeast, PostGolgi ctrl, Ecoli WT expand, Ecoli tolC)
O=C(c1ccccc1)N1CCCCC(Sc2nnc3ccccn23)C1=O (configuration not stated)	PostGolgi ctrl 31
O=C(c1ccc(C#CC2(O)CCCCC2)cc1)N1CCN(Cc2ccccc2)CC1	PostGolgi ctrl 30 (no result: D1 mod, Ecoli tolC)
Cc1csc(NC(=O)C2CCCN(S(=O)(=O)c3ccc(Br)s3)C2)n1 (configuration not stated)	Ecoli tolC 71 (no result: D1 mod)
CS(=O)(=O)N(CC(=O)N/N=C/c1cc([N+](=O)[O-])ccc1Cl)c1ccccc1	hDAT+cocaine 2 (no result: D1 mod, Ecoli tolC)
CCOc1ccccc1NC(=O)CSc1nnc(-c2ccccc2Cl)n1Cc1ccco1	none
O=C(c1cc(-c2cccnc2)nc2ccc(Br)cc12)N1CCC2(CC1)OCCO2	none (no result: PostGolgi yeast, hDAT+cocaine, PostGolgi ctrl, Ecoli WT expand)
COc1ccc(C)cc1NC(=O)C(C)N(c1ccc(C)cc1)S(C)(=O)=O (configuration not stated)	hDAT+cocaine 2.7 (no result: D1 mod, Ecoli tolC)
CCC(=O)N1CCN(c2ccc(NC(=O)c3cc4ccccc4o3)cc2Cl)CC1	D1 mod -3.9, PostGolgi ctrl 37.9
Cc1ccc2nc(NC(=O)c3cccs3)sc2c1	none
Cc1ccc(-c2noc(CN(C(=O)c3cccs3)C(C)C)n2)cc1	none
Cc1c(C)n(C(=O)CSc2nc3ccccc3[nH]2)c2ccccc12	PostGolgi ctrl 31.4 (no result: D1 mod, Ecoli tolC)
CCC(=O)Nc1cc2nn(-c3ccccc3)nc2cc1Cl	D1 mod -5.39
COc1ccc(CCn2c(-c3ccco3)nc3nc4ccccc4nc32)cc1	none
CCCCc1n[nH]c2c1/C(=N/O)CC(c1ccccc1)C2 (configuration not stated)	none
COc1ccc(C(=O)CSc2nnc(-c3ccc(S(=O)(=O)N4CCOCC4)cc3)o2)cc1	none
O=S1(=O)CC(O)C(N2CCC(c3ccccc3)CC2)C1 (configuration not stated)	PostGolgi ctrl 45.2
COc1cc(C2C(C#N)=C(N)OC3=C2C(=O)CC(C)(C)C3)ccc1OC(=O)N1CCOCC1 (configuration not stated)	PostGolgi ctrl 32.9
CC(C)N(Cc1nc(-c2ccc(Cl)cc2)no1)C(=O)CCCN1C(=O)c2ccccc2C1=O	PostGolgi ctrl 40.3
O=[N+]([O-])c1ccc(-c2cc(-c3ccncc3)nc3ccc4ccccc4c23)cc1	none (no result: D1 mod, Ecoli tolC)
CC(C)c1ccc(S(=O)(=O)c2n[nH]n3c2nc(=O)c2ccccc23)cc1	PostGolgi ctrl 57 (no result: D1 mod)
Cc1c(C(=O)NC(C)C)oc2c1-c1[nH]ncc1CC2	none
Cc1[nH]n2c(=O)c3c(nc2c1-c1ccc(Cl)cc1)CCC3	hDAT+cocaine -2.74, Ecoli tolC 99.8 (no result: D1 mod)
COc1ccc(-n2nnnc2-c2cn(C)nc2C(F)(F)F)cc1	none (no result: D1 mod, Ecoli tolC)
Cc1ccc(C)c(/C(O)=C2\C(=O)C(=O)N(CCCN(C)C)C2c2cccnc2)c1 (configuration not stated)	none (no result: PostGolgi yeast, hDAT+cocaine, PostGolgi ctrl, Ecoli WT expand)
CCOC(=O)N1CCN(C(=O)Cn2cc3c(n2)CCCC3)CC1	hDAT+cocaine -7.9
CCOC(=O)C1=C(CSc2nc3ccccc3s2)NC(=O)NC1c1ccc(OC)cc1 (configuration not stated)	PostGolgi ctrl 42 (no result: D1 mod, Ecoli tolC)
